Measured values: ChEMBL document CHEMBL1955718, “Discovery of new orally effective analgesic and anti-inflammatory hybrid furoxanyl N-acylhydrazone derivatives” (Bioorg Med Chem, 2012)
pIC50: −log10 of the molar value. Active and inactive are the calls of the source.

What was measured:
Rattus norvegicus [1] = test: Antihyperalgesic activity against carrageenan-induced thermal hyperalgesia in Wistar rat assessed as latency of withdrawal response at 100 umol/kg, po administered 1 hr before carrageenan challenge measured after 1 hr by hot plate test; assay type: functional
How it was run: (§1)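 Wistar rats of both sexes (150–200 g) were dosed orally as a suspension in 5% arabic gum in saline, with vehicle controls. After 1 h, 0.1 mL 1% carrageenan (1 mg/paw) or saline was injected subplantar into the hind paws. Left hind paw withdrawal latency was read on a 51 °C hot plate at 0–240 min (cut-off 20 s). Δlatency = time-0 minus later latency; mean ± SEM, n = 8–10; t-test.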

[2] = Induction of NO release in 0.1 M Tris-HCl and 0.1 mM DTPA at pH 8.3 measured for 20 mins in presence of cysteine; assay type: physicochemical; conditions: buffer, pH 8.3, 20 min
How it was run: (§2)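 Electrochemical NO detection with an ISO-NOP sensor. Compounds in DMSO added to 0.1 M Tris-HCl, 0.1 mM DTPA at pH 7.4 or 8.3. Cysteine (300 or 100 µM) added and NO recorded for 20 min at 25 or 37 °C; compound:Cys ratio 1:1 at 25 °C, with 3:1 and 37 °C runs also made.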

[3] = Induction of NO release in 0.1 M Tris-HCl and 0.1 mM DTPA at pH 7.4 measured for 20 mins in presence of cysteine; assay type: physicochemical; conditions: buffer, pH 7.4, 20 min; how it was run: as §2
[4] = Inhibition of soybean lipoxygenase using arachidonic acid as substrate; design: species or system Glycine max
How it was run: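 Soybean 15-lipoxygenase kit assay, arachidonic acid substrate, H2O2 as lipoxygenating agent in 0.1 M Tris-HCl pH 7.4. Single-point screen at 50 µM. IC50 found by varying concentration over 10–100 µM. Quercetin at 4 µM as positive control; duplicate means; Student t-test.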

Salmonella typhimurium [5] = test: Induction of mutagenesis in Salmonella Typhimurium TA98 assessed as number of revertants at 3.1 to 250 ug/plate in presence of mouse liver S9 fraction; assay type: toxicity, organism-based; conditions: salmonella enterica subsp. enterica serovar typhimurium
How it was run: (§3)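 S. typhimurium TA98, plate incorporation on minimal glucose (Vogel-Bonner) agar. Compounds were in DMSO, dosed in triplicate with a top non-toxic dose of 250 or 350 µg/plate. Runs were without S9 (positive control 4-nitro-o-phenylenediamine, 20 µg/plate) or with 500 µL Aroclor-induced mouse liver S9 (positive control 2-aminofluorene, 10 µg/plate), plus a DMSO control. Revertants were counted manually; mutagenic means ≥2-fold spontaneous revertants at two consecutive doses.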

HT-29 [6] = test: Inhibition of TNFalpha-induced NF-kappaB activation expressed in human HT-29 cells coexpressing hrGFP at 100 uM after 24 hrs by propidium iodide staining-based flow cytometric analysis relative to control; assay type: cell-based
How it was run: (§4)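 HT-29 cells stably expressing NF-κB-driven hrGFP given compound (DMSO <0.5%) for 2 h at the maximum non-cytotoxic concentration, then TNF-α at 3 ng/mL final for 18–24 h. Cells trypsinised and stained with propidium iodide; 5000 events gated on FSC/SSC. The %GFP-positive among PI-excluding live cells is normalised to TNF-α/DMSO control, ± SD.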

Salmonella typhimurium [7] = test: Induction of mutagenesis in Salmonella Typhimurium TA98 assessed as number of revertants at 3.1 to 250 ug/plate in absence of mouse liver S9 fraction; assay type: toxicity, organism-based; conditions: salmonella enterica subsp. enterica serovar typhimurium; how it was run: as §3
HT-29 [8] = test: Inhibition of NF-kappaB activation expressed in human HT-29 cells assessed as inhibition of TNFalpha-stimulated IL8 release at 400 uM after 24 hrs by flow cytometric analysis relative to Thal; assay type: cell-based
How it was run: (§5)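 Reporter HT-29-NF-κB-hrGFP cells pretreated 2 h with compound (DMSO <0.5%) at the highest concentration with 100% survival, then stimulated with TNF-α (3 ng/mL final) for 18–24 h at 37 °C. IL-8 in clarified supernatant measured by flow cytometric bead assay (500 events). Expressed as % of TNF-α/DMSO control ± SD; thalidomide as reference.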

HT-29 [9] = test: Inhibition of TNF-alpha-induced NFkappaB activation expressed in human HT-29 cells coexpressing hrGFP at 50 uM after 24 hrs by propidium iodide staining-based flow cytometric analysis relative to control; assay type: cell-based; how it was run: as §4
Rattus norvegicus [10] = test: Antihyperalgesic activity against carrageenan-induced thermal hyperalgesia in Wistar rat assessed as latency of withdrawal response at 100 umol/kg, po administered 1 hr before carrageenan challenge measured after 3 hrs by hot plate test; assay type: functional; how it was run: as §1
Salmonella typhimurium [11] = test: Induction of mutagenesis in Salmonella Typhimurium TA98 assessed as number of revertants at 6 to 500 ug/plate in absence of mouse liver S9 fraction; assay type: toxicity, organism-based; conditions: salmonella enterica subsp. enterica serovar typhimurium
Salmonella typhimurium [12] = test: Induction of mutagenesis in Salmonella Typhimurium TA98 assessed as number of revertants at 6 to 500 ug/plate in presence of mouse liver S9 fraction; assay type: toxicity, organism-based; conditions: salmonella enterica subsp. enterica serovar typhimurium
HT-29 [13] = test: Inhibition of NF-kappaB activation expressed in human HT-29 cells assessed as inhibition of TNFalpha-stimulated IL8 release at 50 uM after 24 hrs by flow cytometric analysis relative to control; assay type: cell-based; how it was run: as §5
Salmonella typhimurium [14] = test: Induction of mutagenesis in Salmonella Typhimurium TA98 assessed as number of revertants at 4 to 350 ug/plate in absence of mouse liver S9 fraction; assay type: toxicity, organism-based; conditions: salmonella enterica subsp. enterica serovar typhimurium; how it was run: as §3
Salmonella typhimurium [15] = test: Induction of mutagenesis in Salmonella Typhimurium TA98 assessed as number of revertants at 4 to 350 ug/plate in presence of mouse liver S9 fraction; assay type: toxicity, organism-based; conditions: salmonella enterica subsp. enterica serovar typhimurium; how it was run: as §3
Rattus norvegicus [16] = test: Antihyperalgesic activity against carrageenan-induced thermal hyperalgesia in Wistar rat assessed as latency of withdrawal response at 100 umol/kg, po administered 1 hr before carrageenan challenge measured after 30 to 240 mins by hot plate test; assay type: functional, organism-based
How it was run: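 Wistar rats of both sexes (150–200 g) dosed orally at 100 µmol/kg as suspension in 5% arabic gum in saline, vehicle controls. After 1 h, 1% carrageenan (1 mg/paw) or saline injected subplantar. Left hind paw withdrawal latency on hot plate at 51 ± 0.1 °C read at 0–240 min, 20 s cut-off. Δ latency = time-0 latency minus later latency; mean ± SEM, n = 8–10; Student t-test.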

Mus musculus = test: Analgesic activity in albino mouse assessed as inhibition of acetic acid-induced abdominal constriction at 100 umol/kg, po administered 1 hr before acetic acid challenge measured after 60 mins relative to control; assay type: functional; conditions: Abdomen
How it was run: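 Albino mice of both sexes (18–23 g) were dosed orally as a suspension in 5% arabic gum in saline, with vehicle controls. After 1 h they received 0.6% acetic acid ip (0.1 mL/10 g). Constrictions were counted for 20 min starting 10 min after injection. Data are % inhibition vs vehicle, mean ± SEM, Student t-test.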

Row | Compound | inhibition in vivo at 100 µmol/kg (Rattus norvegicus [1]) [%] | Activity [2] [nM/min] | Activity [3] [nM/min] | pIC50 [4] | Activity (Salmonella typhimurium [5]) | NF-kappaB activity (% of TNF-alpha control) (HT-29 [6]) [%] | Activity (Salmonella typhimurium [7]) | fold change (FC) (HT-29 [8]) | NF-kappaB activation (% of TNF-alpha control) (HT-29 [9]) [%] | inhibition in vivo at 100 µmol/kg (Rattus norvegicus [10]) [%] | Activity (Salmonella typhimurium [11]) | Activity (Salmonella typhimurium [12]) | inhibition (HT-29 [13]) [%] | Activity (Salmonella typhimurium [14]) | Activity (Salmonella typhimurium [15]) | Activity (Rattus norvegicus [16]) | inhibition in vivo at 100 µmol/kg (Mus musculus) [%]
1 | O=C(N/N=C/c1c(-c2ccccc2)no[n+]1[O-])c1ccc2c(c1)OCO2 | 14 | 0.39 | 0 | < 4.00 | Non-toxic | 12 | Non-toxic | 16 | – | – | – | – | – | – | – | – | –
2 | Cc1[nH]cnc1C(=O)N/N=C/c1ccc2no[n+]([O-])c2c1 | – | 0 | 0 | – | – | – | – | – | 71 | 14 | Toxic | Non-toxic | 51 | – | – | – | –
3 | Cc1c(C(=O)N/N=C/c2ccc(N(C)C)cc2)no[n+]1[O-] | – | – | – | – | – | 150 | – | – | – | – | – | – | – | Non-toxic | Non-toxic | inactive | 22
